# From the M2OR odorant receptor database
# System: T1, O5AN1
# T1 sequence (whole entry): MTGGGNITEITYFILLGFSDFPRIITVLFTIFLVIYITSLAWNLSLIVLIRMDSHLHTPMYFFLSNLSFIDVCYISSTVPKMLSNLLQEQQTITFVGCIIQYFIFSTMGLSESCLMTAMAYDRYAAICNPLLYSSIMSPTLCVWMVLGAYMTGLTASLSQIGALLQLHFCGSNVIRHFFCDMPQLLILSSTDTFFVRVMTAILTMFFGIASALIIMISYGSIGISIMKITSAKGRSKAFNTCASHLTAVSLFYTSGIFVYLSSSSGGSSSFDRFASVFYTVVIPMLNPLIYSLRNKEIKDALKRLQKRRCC
# Conditions: stereoisomer not certain
# In short: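 Whether a receptor–molecule pair is responsive (active) rests on the original authors' judgment that its measured signal was statistically different from baseline. Pairs without that judgment are non-responsive (inactive). Sources used varied assay methods, commonly transient luciferase assays in mammalian cell lines.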
# 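Further: active if original authors judged signal statistically different from baseline.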
compound,measurement,value
CC1CC=CCCCCCCCCCC(=O)C1 (stereo unspecified),odorant receptor agonist call,active
